# Measured values as given in ChEMBL document CHEMBL2346548, “Design, synthesis, and structure-activity relationship studies of tryptanthrins as antitubercular agents” (J Nat Prod, 2013).
# Experiments:
# [1] = biological target: CYP3A4 (Homo sapiens, UniProt P08684); assay: Inhibition of human recombinant CYP3A4 at 10 uM incubated for 30 mins at 37 degC using 7-benzyloxy-4-(trifluoromethyl)coumarin substrate; format: ADME; conditions: recombinant CYP3A4, probe 7-benzyloxy-4-(trifluoromethyl)coumarin
# [2] = Metabolic stability in human liver microsomes assessed as parent compound remaining at 1 uM incubated for 1 hr by HPLC-MS/MS method; format: ADME, Microsome; conditions: read-out: Stability
# Summary of the method: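 Pooled mixed-gender human liver microsomes (0.3 mg/mL protein), 1 μM compound with NADP-regenerating system in phosphate buffer pH 7.4, 1 h at 37 °C; parent measured at start and end by HPLC-MS/MS; duplicate means.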
# [3] = Solubility in simulated gastric fluid at pH 1.5 by HPLC method; format: physicochemical
# Summary of the method: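 Compound at 200 μM final in 2% DMSO in simulated gastric fluid, shaken 24 h at room temperature; HPLC-photodiode array detection at 230 nm; duplicate means.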
# [4] = test system: Mycobacterium tuberculosis; assay: Antitubercular activity against Mycobacterium tuberculosis H37Rv incubated at 37 degC for 14 days in presence of 40% human serum by microplate alamar blue assay; format: functional; conditions: 336 h
# Summary of the method: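 This is the MABA run in 7H9 broth containing 40% human serum. Compounds were 2-fold serially diluted, and wells were inoculated with H37Rv at 2 × 10⁵ CFU/mL. Incubation was at 37 °C for 14 days, then Alamar Blue was added. MIC was the lowest concentration preventing the blue-to-pink colour change.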
# [5] = Solubility in simulated intestinal fluid at pH 7.6 by HPLC method; format: physicochemical
# Summary of the method: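 Simulated intestinal fluid medium; each analogue 200 μM final in 2% DMSO, shaken 24 h at room temperature, then HPLC with photodiode array read at 230 nm; duplicate, means given.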
# [6] = test system: Mycobacterium tuberculosis; assay: Antitubercular activity against Mycobacterium tuberculosis H37Rv incubated at 37 degC for 7 days by microplate alamar blue assay; format: functional; conditions: for MIC: Mycobacterium tuberculosis, H37Rv, 168 h
# Summary of the method: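 Mtb H37Rv was grown in 7H9 broth with glycerol, Casitone, 10% OADC and 0.05% Tween 80 to OD600 0.4. Compounds were 2-fold serially diluted from DMSO stocks in 7H9, and wells were inoculated at 2 × 10⁵ CFU/mL. After 7 days at 37 °C, Alamar Blue was added and read after a further 24 h. MIC was the lowest concentration preventing the blue-to-pink change.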
# [7] = Distribution coefficient, log D of the compound between n-octanol and PBS buffer at pH 7.4 incubated for 1 hr by shake flask method; format: physicochemical
# Summary of the method: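 Partition between n-octanol and PBS pH 7.4 after 1 h shaking at room temperature; phases analysed by HPLC with photodiode detection; logD = log10 of organic/aqueous amount.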
# [8] = biological target: CYP2C9 (Homo sapiens, UniProt P11712); assay: Inhibition of human recombinant CYP2C9 at 10 uM incubated for 80 mins at 37 degC using 7-methoxy-4-trifluoromethylcoumarin substrate; format: ADME; conditions: recombinant CYP2C9, probe 7-methoxy-4-trifluoromethylcoumarin
# [9] = Protein binding in human plasma at 10 uM incubated for 8 hrs at 37 degC by equilibrium dialysis method; format: ADME, cell-free; conditions: read-out: PPB (converted)
# Summary of the method: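 Equilibrium dialysis: 10 μM compound in 1% DMSO in human plasma vs 0.05 M phosphate buffer pH 7.5 across 12–14 K cutoff membrane, at least 8 h at 37 °C; HPLC-photodiode detection at 230 nm; duplicate means.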
# [10] = test system: Mycobacterium tuberculosis; assay: Antitubercular activity against non-replicating Mycobacterium tuberculosis H37Rv incubated for 10 days by LORA method; format: functional; conditions: 240 h
# Summary of the method: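 H37Rv carrying pFCA-luxAB was adapted to low oxygen by gradual self-depletion in a sealed, slowly stirred flask. It was then exposed to compounds for 10 days under anaerobic conditions. Cultures recovered for 28 h in ambient oxygen before n-decanal substrate was added and luminescence read. MIC was the lowest concentration giving a 90% reduction in luminescence versus untreated controls.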
# [11] = Permeability across basolateral to apical side in human Caco2 cells incubated for 1 hr at 37 degC by HPLC-MS/MS method; format: ADME, cell-based; conditions: Caco-2
# [12] = biological target: CYP2C19 (Homo sapiens, UniProt P33261); assay: Inhibition of human recombinant CYP2C19 at 10 uM incubated for 60 mins at 37 degC using 3-cyano-7-ethoxycoumarin substrate; format: ADME; conditions: recombinant CYP2C19, probe 3-cyano-7-ethoxycoumarin
# [13] = Permeability across apical to basolateral side in human Caco2 cells incubated for 1 hr at 37 degC by HPLC-MS/MS method; format: ADME, cell-based; conditions: Caco-2
# Summary of the method: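 TC7 (Caco-2 subclone) monolayer; 10 μM compound in 1% DMSO in HBSS-MES pH 6.5 on apical donor side, basolateral receiver pH 7.4; shaken 1 h at 37 °C; receiver sampled, HPLC-MS/MS; duplicate means.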
# [14] = test system: Vero; assay: Cytotoxicity against african green monkey Vero cells; format: cell-based, Chlorocebus sabaeus; conditions: Chlorocebus sabaeus, Vero; read-out: IC50
# [15] = Aqueous solubility in PBS buffer at pH 7.4 by HPLC method; format: physicochemical; conditions: PBS buffer, read-out: solubility
# Summary of the method: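 Compound at 200 μM final in 2% DMSO in PBS pH 7.4, shaken 24 h at room temperature; quantified by HPLC with photodiode array detection at 230 nm; duplicate, mean reported.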
# [16] = Efflux ratio in human Caco2 cells incubated for 1 hr at 37 degC by HPLC-MS/MS method; format: ADME, cell-based; conditions: Caco-2
# CYP2C19, sequence (P33261 whole entry): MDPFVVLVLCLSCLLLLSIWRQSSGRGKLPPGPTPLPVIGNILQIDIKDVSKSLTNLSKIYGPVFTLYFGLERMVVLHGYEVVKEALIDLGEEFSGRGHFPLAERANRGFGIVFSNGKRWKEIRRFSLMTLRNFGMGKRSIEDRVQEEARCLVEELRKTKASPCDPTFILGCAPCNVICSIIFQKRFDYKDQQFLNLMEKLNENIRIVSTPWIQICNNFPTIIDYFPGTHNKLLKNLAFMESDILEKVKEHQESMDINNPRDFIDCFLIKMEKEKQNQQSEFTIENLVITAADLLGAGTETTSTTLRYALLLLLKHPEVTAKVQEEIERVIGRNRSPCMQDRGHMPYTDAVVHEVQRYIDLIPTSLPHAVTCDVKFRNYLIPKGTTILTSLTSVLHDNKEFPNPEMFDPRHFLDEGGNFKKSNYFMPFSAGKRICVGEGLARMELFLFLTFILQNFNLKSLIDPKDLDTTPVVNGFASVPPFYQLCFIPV
# CYP3A4, sequence (P08684 whole entry): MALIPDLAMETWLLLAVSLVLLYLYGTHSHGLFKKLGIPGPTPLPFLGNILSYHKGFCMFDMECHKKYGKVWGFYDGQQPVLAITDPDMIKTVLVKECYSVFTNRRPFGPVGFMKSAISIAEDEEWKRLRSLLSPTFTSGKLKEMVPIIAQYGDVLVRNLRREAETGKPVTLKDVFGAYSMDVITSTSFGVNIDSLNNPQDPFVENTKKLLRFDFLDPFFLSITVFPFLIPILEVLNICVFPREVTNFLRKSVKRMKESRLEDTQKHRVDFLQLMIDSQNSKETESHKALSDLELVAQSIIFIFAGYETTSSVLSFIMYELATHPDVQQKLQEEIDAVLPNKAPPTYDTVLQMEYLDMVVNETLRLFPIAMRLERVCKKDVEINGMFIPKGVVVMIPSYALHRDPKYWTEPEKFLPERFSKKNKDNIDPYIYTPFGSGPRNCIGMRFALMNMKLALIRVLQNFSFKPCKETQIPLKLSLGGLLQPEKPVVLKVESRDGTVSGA
# CYP2C9, sequence (P11712 whole entry): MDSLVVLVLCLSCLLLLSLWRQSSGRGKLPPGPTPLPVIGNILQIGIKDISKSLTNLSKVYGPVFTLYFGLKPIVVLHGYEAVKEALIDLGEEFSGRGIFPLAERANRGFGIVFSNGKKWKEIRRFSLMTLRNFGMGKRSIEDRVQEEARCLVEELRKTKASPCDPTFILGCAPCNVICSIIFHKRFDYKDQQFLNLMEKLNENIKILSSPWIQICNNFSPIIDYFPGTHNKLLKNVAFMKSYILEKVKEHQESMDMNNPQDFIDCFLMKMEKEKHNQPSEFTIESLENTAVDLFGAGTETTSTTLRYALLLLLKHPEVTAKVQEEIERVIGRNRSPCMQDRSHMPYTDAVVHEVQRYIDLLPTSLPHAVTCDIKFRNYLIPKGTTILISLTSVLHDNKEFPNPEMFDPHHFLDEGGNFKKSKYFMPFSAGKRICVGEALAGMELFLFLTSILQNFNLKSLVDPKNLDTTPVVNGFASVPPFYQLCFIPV
SMILES,"inhibition at 0.5 h, 10 µM [1]","remaining at 1 h, 1 µM [2]",solubility [3],MIC [4],solubility [5],MBC90 [6],MIC [6],logD at 1 h [7],"inhibition at 80 min, 10 µM [8]","fraction unbound at 8 h, 10 µM [9]",MIC90 [10],Papp B→A at 1 h [11],"inhibition at 1 h, 10 µM [12]",Papp A→B at 1 h [13],IC50 [14],solubility [15],efflux ratio at 1 h [16]
O=C1c2ccc(Cl)cc2-n2c1nc1ccccc1c2=O,7%,27%,71.9 µM,0.5 µg/mL,20.3 µM,0.5 µg/mL,0.25 µg/mL,2.45,25%,0.01,> 50 µg/mL,0.1 ×10⁻⁶ cm/s,4%,0.4 ×10⁻⁶ cm/s,> 50 µg/mL,,
O=C1c2cc(Br)ccc2-n2c1nc1ccccc1c2=O,,59%,2.3 µM,0.5 µg/mL,92.9 µM,,0.125 µg/mL,,,,> 50 µg/mL,7.6 ×10⁻⁶ cm/s,,23.8 ×10⁻⁶ cm/s,35 µg/mL,2.6 µM,> 1
O=C1c2ccccc2-n2c1nc1ccc(Br)cc1c2=O,10%,,,0.5 µg/mL,49.4 µM,0.5 µg/mL,0.25 µg/mL,1.69,20%,,> 50 µg/mL,,10%,,> 50 µg/mL,,
O=C1C2=Nc3ccncc3CN2c2ccc(Cl)cc21,,,,,,,2 µg/mL,,,,8.3 µg/mL,,,,3.7 µg/mL,,
O=C1c2cc(OC(F)(F)F)ccc2-n2c1nc1ccccc1c2=O,,59%,1.5 µM,0.5 µg/mL,31.3 µM,,0.125 µg/mL,,,,> 50 µg/mL,5.8 ×10⁻⁶ cm/s,,22 ×10⁻⁶ cm/s,> 50 µg/mL,1 µM,> 1
O=C1C2=Nc3ccncc3CN2c2ccccc21,,,,,,,16 µg/mL,,,,> 20 µg/mL,,,,> 20 µg/mL,,
O=C1c2cc(Br)ccc2-n2c1nc1ccncc1c2=O,14%,96%,45 µM,0.5 µg/mL,34.4 µM,0.25 µg/mL,1 µg/mL,1.6,10%,,> 50 µg/mL,,16%,,> 50 µg/mL,35.4 µM,
O=C1C2=Nc3ccccc3CN2c2ccccc21,,,,2 µg/mL,,,1 µg/mL,,,,20 µg/mL,,,,42 µg/mL,,
O=C1c2cc(Cl)ccc2-n2c1nc1ccc(F)cc1c2=O,,63%,,0.312 µg/mL,29.8 µM,,0.156 µg/mL,,,,> 50 µg/mL,2.1 ×10⁻⁶ cm/s,,2.2 ×10⁻⁶ cm/s,23.5 µg/mL,,
O=C1c2cc(C(=O)N3CCOCC3)ccc2-n2c1nc1ccccc1c2=O,,,,32 µg/mL,,,8 µg/mL,,,,> 10 µg/mL,,,,> 10 µg/mL,,
CCOC(=O)c1ccc2c(c1)C(=O)c1nc3ccccc3c(=O)n1-2,5%,0%,1.5 µM,1 µg/mL,11.1 µM,,0.5 µg/mL,2.94,38%,0.016,,0.8 ×10⁻⁶ cm/s,10%,4.2 ×10⁻⁶ cm/s,> 16 µg/mL,3.8 µM,
O=C1c2cc([N+](=O)[O-])ccc2-n2c1nc1ccccc1c2=O,,33%,5.1 µM,0.5 µg/mL,152 µM,0.25 µg/mL,0.032 µg/mL,,,0.031,2.4 µg/mL,,,,28 µg/mL,64.3 µM,
